{"source": "paper PMC2119492", "about": "(The Journal of Cell Biology, 1993)", "type_in_all_cases": "cell-based, Saccharomyces cerevisiae", "key": {"[1]": {"system": "wild-type cells (RH144-3D)", "experiment": "35S-a-factor internalization assay", "settings": "after a 34 °C preincubation; data not shown"}, "[2]": {"system": "wild-type cells (RH144-3D)", "experiment": "LY-CH accumulation in the vacuole", "settings": "LY 4 mg/ml, fluorescence microscopy, minimum of 46 cells counted", "in_short": "(§1)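 Cells grown overnight at 24°C, then harvested and split. One half stayed at 24°C. The other was shifted slowly to 35°C by resetting the water bath, and lucifer yellow CH (4 mg/ml) was added once 35°C was reached. Cells were washed extensively in ice-cold 50 mM sodium succinate pH 5 with 10 mM sodium azide, then viewed by Nomarski and fluorescence optics with 20–25 s exposures. Cells with clear vacuolar staining were scored positive. Cells without staining but with a vacuole visible by Nomarski were scored negative.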"}, "end3 cells (RH266-1D) [3]": {"system": "end3 cells (RH266-1D)", "experiment": "LY-CH accumulation in the vacuole", "settings": "LY 4 mg/ml, fluorescence microscopy, minimum of 46 cells counted", "in_short": "as §1"}, "end4 cells (RH268-1C)": {"system": "end4 cells (RH268-1C)", "experiment": "LY-CH accumulation in the vacuole", "settings": "LY 4 mg/ml, fluorescence microscopy, minimum of 46 cells counted", "in_short": "as §1"}, "end3 cells (RH266-1D) [4]": {"system": "end3 cells (RH266-1D)", "experiment": "a-factor sensitivity halo assay", "settings": "24 °C", "in_short": "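Halo assay. Early log-phase cells were counted, washed with YPUAD and embedded in YPUAD containing 0.8% agar at 47°C. Disks containing α-factor were placed on the agar surface, and the radius of the growth-inhibition zone was read. The radius is logarithmically proportional to strain sensitivity.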"}}}
{"compound": "C[C@@H]1C[C@@H]([C@H](O)CC2CC(=O)NC(=O)C2)C(=O)[C@@H](C)C1", "note": "[cycloheximide]", "values": [{"measurement": "effect of cycloheximide on a-factor internalization kinetics", "setting": "[1]", "value": "identical to cells which receive no cycloheximide"}]}
{"compound": "Lucifer yellow-CH [LY]", "values": [{"measurement": "% of cells showing vacuolar labeling", "setting": "[2]; 24 °C, 2 h", "value": 92, "unit": "%"}, {"measurement": "% of cells showing vacuolar labeling", "setting": "[2]; 35 °C, 1 h", "value": 97, "unit": "%"}, {"measurement": "% of cells showing vacuolar labeling", "setting": "end3 cells (RH266-1D) [3]; 24 °C, 2 h", "value": 4, "unit": "%"}, {"measurement": "% of cells showing vacuolar labeling", "setting": "end3 cells (RH266-1D) [3]; 35 °C, 1 h", "value": 4, "unit": "%"}, {"measurement": "% of cells showing vacuolar labeling", "setting": "end4 cells (RH268-1C); 24 °C, 2 h", "value": 10, "unit": "%"}, {"measurement": "% of cells showing vacuolar labeling", "setting": "end4 cells (RH268-1C); 35 °C, 1 h", "value": 0, "unit": "%"}]}
{"compound": "alpha-factor", "values": [{"measurement": "a-factor needed to form the same size halo, relative to end4 or wild-type cells", "setting": "end3 cells (RH266-1D) [4]", "value": "approximately two times less"}]}
